Measured values from different studies.
Target: Discoidin domain-containing receptor 2 (DDR2, Homo sapiens, UniProt Q16832)
One construct used (Q16832 1-855): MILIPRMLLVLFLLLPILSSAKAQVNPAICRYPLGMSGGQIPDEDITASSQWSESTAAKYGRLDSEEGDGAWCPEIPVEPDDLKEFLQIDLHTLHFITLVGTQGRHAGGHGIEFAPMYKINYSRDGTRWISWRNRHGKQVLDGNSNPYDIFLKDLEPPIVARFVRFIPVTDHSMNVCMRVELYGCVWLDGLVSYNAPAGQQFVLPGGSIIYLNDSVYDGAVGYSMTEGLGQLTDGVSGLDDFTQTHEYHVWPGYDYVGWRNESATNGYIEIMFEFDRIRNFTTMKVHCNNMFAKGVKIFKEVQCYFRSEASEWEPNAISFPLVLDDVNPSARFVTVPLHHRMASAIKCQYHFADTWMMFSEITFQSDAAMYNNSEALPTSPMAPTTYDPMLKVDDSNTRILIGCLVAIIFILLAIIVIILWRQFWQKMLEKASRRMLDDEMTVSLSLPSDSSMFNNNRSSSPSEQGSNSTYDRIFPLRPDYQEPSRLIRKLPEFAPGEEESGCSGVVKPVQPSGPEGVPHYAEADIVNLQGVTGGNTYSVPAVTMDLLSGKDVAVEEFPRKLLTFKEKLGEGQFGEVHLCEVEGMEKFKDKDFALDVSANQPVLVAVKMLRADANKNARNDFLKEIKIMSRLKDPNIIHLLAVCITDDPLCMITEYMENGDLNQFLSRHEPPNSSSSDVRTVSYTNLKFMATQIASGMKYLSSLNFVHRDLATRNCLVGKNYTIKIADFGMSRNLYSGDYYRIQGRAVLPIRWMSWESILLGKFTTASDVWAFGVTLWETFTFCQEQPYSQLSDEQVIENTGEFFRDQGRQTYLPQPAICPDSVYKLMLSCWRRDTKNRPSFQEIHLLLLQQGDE

| SMILES | read-out | method | tested at | remaining binding [%] |
| --- | --- | --- | --- | --- |
| O=C(O)c1cc(-c2ccc(C3CCNCC3)cc2)c2ccc(-c3ccc(C(F)(F)F)cc3)cc2c1 | cell-free assay | competition with immobilised ligand | 1 µM | 100 |
| O=C(NCCCN1CCOCC1)c1ccc(Nc2nccc(-c3cc4ccccc4s3)n2)cc1 | binding | competition with immobilised ligand | 1 µM | 43 |
| CC(=O)C1=C(C)N(c2cccc(C(F)(F)F)c2)C(=O)N[C@@H]1c1ccc(C#N)nc1 | cell-free assay | competition with immobilised ligand | 1 µM | 87.6 |
| Nc1ncc2c(n1)-c1c([nH]c3ccc(C#CC4CC4)cc13)CCCC2 | binding | competition with immobilised ligand | 1 µM | 80 |
| CNC(=O)[C@@H]1CC[C@@H](n2c(-c3ccc4cnccc4c3)nc3ccc(C(=O)NCc4cccc(C(N)=O)c4)cc32)C1 | binding | competition with immobilised ligand | 1 µM | 93 |
| CN(CCCC(F)(F)F)c1nccc(-c2cnn3ncccc23)n1 | binding | – | 1 µM | 96 |
| CN(C)CC#Cc1ccc(OCCCc2sc(N3CCc4cccc(C(=O)Nc5nc6ccccc6s5)c4C3)nc2C(=O)O)c(F)c1 | cell-free assay | competition with immobilised ligand | 1 µM | 83 |
| CCN1CCN(Cc2ccc(C(=O)Nc3ccc(C)c(Oc4ccc5c(c4)CC(=O)N5)c3)cc2C(F)(F)F)CC1 | binding | competition with immobilised ligand | 1 µM | 14 |
| CN(c1nccc(-c2cnn3ncccc23)n1)C1CC1 | binding | – | 1 µM | 100 |
| c1cncc(-c2cccc(Nc3nccc(NC4CCCCC4)n3)c2)c1 | binding | competition with immobilised ligand | 10 µM | 86 |
| O=C(NCC1CCOCC1)c1n[nH]cc1NC(=O)c1c(F)cccc1F | binding | competition with immobilised ligand | 1 µM | 100 |
| O=C(Nc1cccnn1)N1CCC(=Cc2cccc(Oc3ccc(C(F)(F)F)cn3)c2)CC1 | cell-free assay | competition with immobilised ligand | 1 µM | 100 |
| O=C(c1ccc(Nc2ncc(Cl)c(-c3ccc(Cl)s3)n2)cc1)N1CCC(N2CCCC2)CC1 | binding | competition with immobilised ligand | 1 µM | 33 |
| COc1ncc2cc3ccccc3nc2c1C#N | cell-free assay | competition with immobilised ligand | 5 µM | 94 |
| C[C@@H]1CCN(c2nccc(-c3cnn4ncccc34)n2)C1 | binding | – | 1 µM | 66 |
| O=C(c1ccc(Nc2ncc(Cl)c(-c3cc4ccccc4s3)n2)cc1)N1CCC(N2CCCC2)CC1 | binding | competition with immobilised ligand | 1 µM | 23 |
| Nc1cnc(N2CCc3cc(S(=O)(=O)Nc4c(F)cc(Cl)cc4F)cc(N4CCCC4=O)c32)nc1 | cell-free assay | competition with immobilised ligand | 1 µM | 100 |
| N[C@@H]1CCN(c2nccc(-c3cnn4ncccc34)n2)C1 | binding | – | 1 µM | 100 |
| CC(C)CC(=O)N1CCc2nc(-c3ccc(Br)cc3)nc(N(C)Cc3ccccc3)c2C1 | cell-free assay | competition with immobilised ligand | 0.1 µM | 97 |
| CN(C)c1nccc(-c2cnn3ncccc23)n1 | binding | – | 1 µM | 100 |
